According to ChEMBL document CHEMBL3045066, “Synthesis, structure-activity relationships (SAR) and in silico studies of coumarin derivatives with antifungal activity” (2013):
≈ marks a conversion by molar mass, not a printed value.

Columns and labels:
Type in all cases: functional
Aspergillus fumigatus [1] = assay: Antifungal activity against Aspergillus fumigatus ATCC 46913 after 72 hr by broth microdilution method; details: ATCC 46913, 72 h
Method in brief: (§1)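 Molds were grown 7 days on SDA at 25–28 °C, and conidia were harvested in sterile 0.85% NaCl. Conidia were counted by hemocytometer and adjusted to about 5 × 10^6 conidia/mL. Microdilution used Sabouraud broth in 96-well plates with compound at 2048 to 8 μg/mL and about 2.5 × 10^5 conidia/mL per well. Plates were incubated at 25–28 °C for 72 h, with readings confirmed at 7 days. Amphotericin B was the reference.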

Aspergillus flavus [2] = assay: Antifungal activity against Aspergillus flavus LM 210 after 72 hr by broth microdilution method; details: LM 210, 72 h; method in brief: as §1
Aspergillus flavus [3] = assay: Antifungal activity against Aspergillus flavus ATCC 16013 after 72 hr by broth microdilution method; details: ATCC 16013, 72 h; method in brief: as §1
Aspergillus fumigatus [4] = assay: Antifungal activity against Aspergillus fumigatus ATCC 40640 after 72 hr by broth microdilution method; details: ATCC 40640, 72 h; method in brief: as §1
Aspergillus flavus [5] = assay: Antifungal activity against Aspergillus flavus LM 247 after 72 hr by broth microdilution method; details: LM 247, 72 h; method in brief: as §1
Aspergillus flavus [6] = assay: Antifungal activity against Aspergillus flavus LM 26 after 72 hr by broth microdilution method; details: LM 26, 72 h; method in brief: as §1
Aspergillus fumigatus [7] = assay: Antifungal activity against Aspergillus fumigatus IPP 210 after 72 hr by broth microdilution method; details: IPP 210, 72 h; method in brief: as §1
Aspergillus fumigatus [8] = assay: Antifungal activity against Aspergillus fumigatus ATCC 16913 after 72 hr by broth microdilution method; details: for MIC: Aspergillus fumigatus, ATCC 16913, 72 h; method in brief: as §1

SMILES	MIC (Aspergillus fumigatus [1]) [µg/mL]	MIC (Aspergillus flavus [2]) [µg/mL]	MIC (Aspergillus flavus [3]) [µg/mL]	MIC (Aspergillus fumigatus [4]) [µg/mL]	MIC (Aspergillus flavus [5]) [µg/mL]	MIC (Aspergillus flavus [6]) [µg/mL]	MIC (Aspergillus fumigatus [7]) [µg/mL]	log(1/MIC) (Aspergillus fumigatus [8])	MIC (Aspergillus fumigatus [8]) [µg/mL]
C=CCOc1ccc2oc(=O)ccc2c1	≥ 2050	≥ 2050	≥ 2050	≥ 2050	≥ 2050	≥ 2050	≥ 2050	1.99	≥ 2050
C=CCOc1cc(=O)oc2ccccc12	32 (≈ 158 µM)	32 (≈ 158 µM)	32 (≈ 158 µM)	32 (≈ 158 µM)	1020 (≈ 5060 µM)	64 (≈ 317 µM)	64 (≈ 317 µM)	3.8	32 (≈ 158 µM)
CC(C)=CCOc1ccc2oc(=O)ccc2c1	≥ 2050	≥ 2050	≥ 2050	≥ 2050	≥ 2050	≥ 2050	≥ 2050	2.05	≥ 2050
CC(C)=CCC/C(C)=C/COc1ccc2oc(=O)ccc2c1	≥ 2050	≥ 2050	≥ 2050	≥ 2050	≥ 2050	≥ 2050	≥ 2050	2.16	≥ 2050
CC(=O)Oc1ccc2oc(=O)ccc2c1	256 (≈ 1250 µM)	256 (≈ 1250 µM)	256 (≈ 1250 µM)	256 (≈ 1250 µM)	256 (≈ 1250 µM)	256 (≈ 1250 µM)	256 (≈ 1250 µM)	2.89	256 (≈ 1250 µM)
CC(=O)Oc1cc(=O)oc2ccccc12	16 (≈ 78.4 µM)	16 (≈ 78.4 µM)	16 (≈ 78.4 µM)	16 (≈ 78.4 µM)	16 (≈ 78.4 µM)	16 (≈ 78.4 µM)	16 (≈ 78.4 µM)	4.1	16 (≈ 78.4 µM)
CCOC(=O)COc1ccc2ccc(=O)oc2c1	512 (≈ 2060 µM)	512 (≈ 2060 µM)	512 (≈ 2060 µM)	512 (≈ 2060 µM)	512 (≈ 2060 µM)	512 (≈ 2060 µM)	512 (≈ 2060 µM)	2.68	512 (≈ 2060 µM)
O=c1ccc2cc([N+](=O)[O-])c(O)cc2o1	16 (≈ 77.2 µM)	16 (≈ 77.2 µM)	16 (≈ 77.2 µM)	16 (≈ 77.2 µM)	16 (≈ 77.2 µM)	16 (≈ 77.2 µM)	16 (≈ 77.2 µM)	4.11	16 (≈ 77.2 µM)
O=c1ccc2c([N+](=O)[O-])c(O)c([N+](=O)[O-])cc2o1	512 (≈ 2030 µM)	512 (≈ 2030 µM)	512 (≈ 2030 µM)	512 (≈ 2030 µM)	512 (≈ 2030 µM)	512 (≈ 2030 µM)	512 (≈ 2030 µM)	2.69	512 (≈ 2030 µM)
O=c1oc2ccccc2c(O)c1[N+](=O)[O-]	1020 (≈ 4940 µM)	1020 (≈ 4940 µM)	1020 (≈ 4940 µM)	1020 (≈ 4940 µM)	1020 (≈ 4940 µM)	1020 (≈ 4940 µM)	1020 (≈ 4940 µM)	2.3	1020 (≈ 4940 µM)
O=c1oc2ccccc2cc1O [3-HYDROXYCOUMARIN]	64 (≈ 395 µM)	128 (≈ 789 µM)	128 (≈ 789 µM)	64 (≈ 395 µM)	128 (≈ 789 µM)	128 (≈ 789 µM)	64 (≈ 395 µM)	3.4	64 (≈ 395 µM)
O=c1cc(O)c2ccccc2o1 [4-HYDROXYCOUMARINS]	≥ 2050	≥ 2050	≥ 2050	≥ 2050	≥ 2050	≥ 2050	≥ 2050	1.89	≥ 2050
